In ChEMBL document CHEMBL3286113, “New potent antibacterial oxazolidinone (MRX-I) with an improved class safety profile” (J Med Chem, 2014):
pIC50: −log10 of the molar value. ≈ marks a conversion by molar mass, not a printed value.

Legend:
[1] = target: T1, Amine oxidase [flavin-containing] A (Homo sapiens, UniProt P21397); test: Inhibition of human recombinant MAO-A expressed in yeast after 1 hr by luciferin-based luminescence assay
T1 sequence (P21397 whole entry): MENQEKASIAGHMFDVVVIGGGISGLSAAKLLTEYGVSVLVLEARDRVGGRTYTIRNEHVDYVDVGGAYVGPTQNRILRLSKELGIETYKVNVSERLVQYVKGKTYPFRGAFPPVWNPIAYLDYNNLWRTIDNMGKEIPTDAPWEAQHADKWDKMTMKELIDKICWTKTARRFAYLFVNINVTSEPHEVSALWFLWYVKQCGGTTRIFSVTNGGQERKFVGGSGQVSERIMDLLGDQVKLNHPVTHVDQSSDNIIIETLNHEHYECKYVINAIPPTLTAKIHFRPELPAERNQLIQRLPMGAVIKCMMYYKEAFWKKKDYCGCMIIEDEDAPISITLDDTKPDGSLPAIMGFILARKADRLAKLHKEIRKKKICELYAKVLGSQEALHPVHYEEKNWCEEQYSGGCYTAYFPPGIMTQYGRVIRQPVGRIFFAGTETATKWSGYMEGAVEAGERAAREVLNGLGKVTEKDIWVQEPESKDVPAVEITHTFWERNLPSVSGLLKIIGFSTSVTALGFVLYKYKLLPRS

[2] = Myelosuppression activity against human CD34-positive blood stem/progenitor cells assessed as growth inhibition after 9 to 10 days by CellTiter-Glo luminescent assay
Staphylococcus aureus [3] = test: Antibacterial activity against methicillin-resistant Staphylococcus aureus; assay type: functional
Staphylococcus aureus [4] = test: Antibacterial activity against methicillin-resistant Staphylococcus aureus SAU1009; assay type: functional
Procedure, shortened: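 MIC against MRSA strain SAU1009.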

Enterococcus = test: Bacteriostatic activity against vancomycin-sensitive Enterococcus; assay type: functional
Enterococcus faecium [5] = test: Bacteriostatic activity against vancomycin-sensitive Enterococcus faecium; assay type: functional
Enterococcus faecium [6] = test: Bacteriostatic activity against vancomycin-resistant Enterococcus faecium; assay type: functional
Enterococcus faecalis = test: Bacteriostatic activity against vancomycin-sensitive Enterococcus faecalis; assay type: functional

Structure (SMILES): Cn1nnc(-c2ccc(-c3ccc(N4C[C@H](COP(=O)(O)O)OC4=O)cc3F)cn2)n1 [TEDIZOLID PHOSPHATE]
- pIC50 [1]: 5.40
- IC50 [2]: 0.2 µg/mL
- MIC90 (Staphylococcus aureus [3]): 0.5 µg/mL

Structure (SMILES): Cn1nnc(-c2ccc(-c3ccc(N4C[C@H](CO)OC4=O)cc3F)cn2)n1 [TEDIZOLID]
- MIC (Staphylococcus aureus [4]): 0.25 µg/mL (≈ 0.675 µM)

Structure (SMILES): CN[C@H](CC(C)C)C(=O)N[C@H]1C(=O)N[C@@H](CC(N)=O)C(=O)N[C@H]2C(=O)N[C@H]3C(=O)N[C@H](C(=O)N[C@H](C(=O)O)c4cc(O)cc(O)c4-c4cc3ccc4O)[C@H](O)c3ccc(c(Cl)c3)Oc3cc2cc(c3O[C@@H]2O[C@H](CO)[C@@H](O)[C@H](O)[C@H]2O[C@H]2C[C@](C)(N)[C@H](O)[C@H](C)O2)Oc2ccc(cc2Cl)[C@H]1O [VANCOMYCIN]
- MIC50 (Enterococcus): 0.5 µg/mL (≈ 0.345 µM)
- MIC90 (Enterococcus): 2 µg/mL (≈ 1.38 µM)
- MIC50 (Enterococcus faecium [5]): 0.5 µg/mL (≈ 0.345 µM)
- MIC90 (Enterococcus faecium [5]): 0.5 µg/mL (≈ 0.345 µM)
- MIC50 (Enterococcus faecium [6]): > 128 µg/mL
- MIC90 (Enterococcus faecium [6]): > 128 µg/mL
- MIC50 (Enterococcus faecalis): 0.5 µg/mL (≈ 0.345 µM)
- MIC90 (Enterococcus faecalis): 1 µg/mL (≈ 0.69 µM)
